The record followed here is PubChem BioAssay.

The source made the active and inactive calls.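 The calls were made as follows, unless noted: active = viability at or below 10% of carrier control in both of two separate runs; inconclusive = viability at or below 10% in only one of the two runs; inactive = the rest.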

The nature of experiment [1]: Her2 expression decrease, cell viability multiplex – SKBR3 breast tumor cells, AlphaScreen, ATP viability, primary screen (AID 461;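 active = Her2 level under about 52% in both replicate screens, with viability over 70% of control, limit read from the data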;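 as to Her2 level: lower value means less Her2 protein in the cells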;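 as to viability: percent of carrier control wells set as 100% viability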). As to conditions: SKBR3 Her2 protein level, 18-24 h, measured here: SKBR3 viability, ATP luminescence, at 10 µM. For orientation: Bead proximity is the source of the signal in Alpha formats.
Experiment [2] deals with Receptor tyrosine-protein kinase erbB-2 (Homo sapiens) (UniProt P04626). The description is as above. As to conditions: 18-24 h, at 10 µM, stronger effect = lower value.
Chain of Receptor tyrosine-protein kinase erbB-2 (Homo sapiens) (P04626 whole entry, looked up): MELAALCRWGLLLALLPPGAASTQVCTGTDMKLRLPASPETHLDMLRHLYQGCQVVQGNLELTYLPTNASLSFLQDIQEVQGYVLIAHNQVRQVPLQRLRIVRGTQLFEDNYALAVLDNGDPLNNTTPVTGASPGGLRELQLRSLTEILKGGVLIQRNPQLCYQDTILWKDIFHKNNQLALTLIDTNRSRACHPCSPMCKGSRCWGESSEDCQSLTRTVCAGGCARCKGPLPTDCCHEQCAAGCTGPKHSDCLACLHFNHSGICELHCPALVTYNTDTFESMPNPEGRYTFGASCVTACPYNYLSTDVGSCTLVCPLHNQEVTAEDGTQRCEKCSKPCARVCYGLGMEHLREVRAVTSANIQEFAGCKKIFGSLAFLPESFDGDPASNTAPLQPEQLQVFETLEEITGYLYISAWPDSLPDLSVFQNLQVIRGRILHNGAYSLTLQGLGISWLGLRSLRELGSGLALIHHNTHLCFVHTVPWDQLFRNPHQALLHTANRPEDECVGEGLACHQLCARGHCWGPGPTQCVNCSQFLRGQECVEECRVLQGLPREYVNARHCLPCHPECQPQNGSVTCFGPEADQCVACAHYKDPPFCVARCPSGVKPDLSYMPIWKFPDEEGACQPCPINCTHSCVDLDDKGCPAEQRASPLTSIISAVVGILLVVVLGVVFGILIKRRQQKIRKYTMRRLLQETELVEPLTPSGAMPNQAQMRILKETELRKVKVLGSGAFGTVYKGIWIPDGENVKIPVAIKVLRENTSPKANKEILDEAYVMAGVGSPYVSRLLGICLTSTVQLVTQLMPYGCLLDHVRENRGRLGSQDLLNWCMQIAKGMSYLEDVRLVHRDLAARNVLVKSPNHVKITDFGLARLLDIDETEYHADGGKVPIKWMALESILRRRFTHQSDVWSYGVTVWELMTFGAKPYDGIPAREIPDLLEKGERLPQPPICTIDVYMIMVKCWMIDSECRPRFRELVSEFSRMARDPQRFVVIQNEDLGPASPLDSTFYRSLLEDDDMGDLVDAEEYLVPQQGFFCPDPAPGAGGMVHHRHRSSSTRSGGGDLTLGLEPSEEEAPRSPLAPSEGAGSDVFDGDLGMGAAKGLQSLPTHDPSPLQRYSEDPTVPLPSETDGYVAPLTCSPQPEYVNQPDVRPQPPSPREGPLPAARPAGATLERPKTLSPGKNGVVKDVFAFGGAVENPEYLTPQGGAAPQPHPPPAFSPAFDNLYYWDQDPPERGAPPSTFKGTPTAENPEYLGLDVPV
Experiment [3] can be described thus: reduced viability of SK-BR-3 breast cancer cells – cell-based, 24 h, human, pilot screen (AID 572).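 Also: compound exposure lasted between 18 and 24 h rather than exactly 24 h; 100% = carrier-treated control wells.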 As to conditions: SK-BR-3 viability, CellTiter-Glo luminescence, at 10 µM, stronger effect = lower value. In general terms: In ATP-based viability assays light output follows the ATP content of the culture.
Experiment [4] can be described thus: HUVEC growth inhibition – cell-based, human, primary screen (AID 575;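 active = viability at or below 30% in both replicate assays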;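 also: 100% = median of untreated cell wells with 0.1% DMSO on each plate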). The note with it: HUVEC proliferation, CellTiter-Glo luminescence, 72 h; at 10 µM; stronger effect = lower value. In a few lines: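 system = HUVEC primary cells | amount = 1250 cells/well | buffer or medium = supplemented EBM, 2% fetal bovine serum | dosing = single-point 10 µM, DMSO 0.1% final | times = 72 h compound incubation | detection = CTG luminescence | read-out = % viability relative to median vehicle-well signal on each plate | control set = vehicle and MePR control wells | format = collagen-coated 384-well format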

A short description of experiment [5]: H69AR cell proliferation blockers – human, duplicate replicates, primary screen (AID 580;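 active = viability at or under a set limit in both replicates, limit being median viability minus 3 SD, cut at about 48% in these data, passing the limit was not always enough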;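 also: 100% = mean luminescence of untreated wells and 0% = no signal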). As to conditions: H69AR lung tumor cells viability, ATP luminescence, 72 h; at 10 µM; stronger effect = lower value.
The nature of experiment [6]: MRP1 drug-resistance reversers in H69AR cells – cell-based, doxorubicin co-treatment, pilot screen (AID 601;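 active = viability loss from added drug above about 55%, and viability with drug at most 40%, in both replicates, limit read from the data, passing the limit was not always enough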). The note with it: CellTiter-Glo, 72 h, at 10 µM; for differential viability (reversal): stronger effect = higher value.
A short description of experiment [7]: yeast transport mutant growth inhibition pilot in 384-well plates, post-Golgi transport modulator project (AID 636; in the data active = inhibition above about 31%). As to conditions: absorbance 615 nm, about 18 h, stronger effect = higher value.
Experiment [8] is described as follows: growth suppression of yeast trafficking mutant, preliminary HTS, modulators of trafficking downstream of Golgi apparatus project, 1536-format plate, OD 615 nm (AID 637; in the data active = inhibition above about 30%). The note with it: yeast transport mutant growth, absorbance 615 nm, 18 h; stronger effect = higher value.
The mark [9] stands for this setting: H69AR cells + 2 uM doxorubicin, measured here: viability with 2 uM doxorubicin, stronger effect = lower value.
The mark [10] stands for this setting: H69AR cells, compound alone cytotoxicity.

Regarding `Nc1nonc1N1CCCCC1`, the viability (as a rule, a read-out of living cells in per cent, often relative to untreated cells) in experiment [1] is 85.5%; in experiment [3], 85.5% (inactive); in experiment [4], 106% (inactive); in experiment [5], 99.1% (inactive); in experiment [6] (setting [9]), 87.6%; in experiment [6] (setting [10]) it was 99.1%. For the same compound, in experiment [2], the Her2 level was 152% (inactive). For the same compound, in experiment [6] (H69AR cells + 2 uM doxorubicin), the differential viability (reversal) was 11.5% (inactive). The figures for the inhibition in experiment [7] and in experiment [8] were -3.51% (inactive) and -7.33% (inactive), respectively.

For the compound `CCOC(=O)N1CCN(C(=O)CSc2cc(C)nc3c(-c4ccccc4OC)c(C)nn23)CC1`, the viability is 79.5% in experiment [1]; 79.5% (inactive) in experiment [3]; 94% (inactive) in experiment [4]; 73.3% (inactive) in experiment [5]; 24.8% in experiment [6] (setting [9]); 73.3% in experiment [6] (setting [10]). In experiment [2], the Her2 level was 90% (inactive). Moreover, the differential viability (reversal) in experiment [6] (H69AR cells + 2 uM doxorubicin) is 48.5% (inactive). Also, the inhibition – broadly, the change of the read-out against control, counted positive when it falls – is -0.26% (inactive) in experiment [7] and -1.43% (inactive) in experiment [8].

For the compound `Cc1cccc(N2CCN(C(=O)Cn3ccc4ccccc4c3=O)CC2)c1C`, the viability in experiment [1] is 90.5%; in experiment [3], 90.5% (inactive); in experiment [4] it was 94.1% (inactive); in experiment [5], 95% (inactive); in experiment [6] (setting [9]), 96.2%; in experiment [6] (setting [10]) it was 95%. In addition, the Her2 level in experiment [2] is 81% (inactive). Further, the differential viability (reversal) in experiment [6] (H69AR cells + 2 uM doxorubicin) is -1.24% (inactive). Also, the inhibition is -4.34% (inactive) in experiment [7] and -2.91% (inactive) in experiment [8].

For the compound `COc1ccc2c(CC(=O)Nc3nnc(C4CC4)s3)coc2c1`, the viability in experiment [1] was 120%; in experiment [3], 120% (inactive); in experiment [4], 89.4% (inactive); in experiment [5], 99.4% (inactive); in experiment [6] (setting [9]), 94.1%; in experiment [6] (setting [10]), 99.4%. The Her2 level in experiment [2] was 81% (inactive). Moreover, in experiment [6] (H69AR cells + 2 uM doxorubicin), the differential viability (reversal) is 5.3% (inactive). Moreover, the inhibition in experiment [7] is -7.26% (inactive); in experiment [8], -1.9% (inactive).

With `Cc1ccc(C)c(-c2nc3cc(N)ccc3o2)c1`, the viability in experiment [1] is 78.5%; in experiment [3] it was 78.5% (inactive); in experiment [4], 46.6% (inactive); in experiment [5], 102% (inactive); in experiment [6] (setting [9]), 93.8%; in experiment [6] (setting [10]) it was 102%. In addition, in experiment [2], the Her2 level was 106% (inactive). Further, in experiment [6] (H69AR cells + 2 uM doxorubicin), the differential viability (reversal) is 8.46% (inactive). For the same compound, the inhibition in experiment [7] was -1.18% (inactive); in experiment [8], -6.03% (inactive).

In the case of `O=C(CN1CCN(Cc2ccc3c(c2)OCO3)CC1)Nc1ccc2c(c1)OCCO2`, the viability in experiment [1] was 97%; in experiment [3], 97% (inactive); in experiment [4], 93.8% (inactive); in experiment [5], 94.4% (inactive); in experiment [6] (setting [9]) it was 78%; in experiment [6] (setting [10]), 94.4%. In experiment [2], the Her2 level is 89.5% (inactive). The differential viability (reversal) in experiment [6] (H69AR cells + 2 uM doxorubicin) is 16.4% (inactive). The inhibition is -2.43% (inactive) in experiment [7] and -1.27% (inactive) in experiment [8].

For the compound `COc1cccc(OC)c1C(=O)N1CCN(S(=O)(=O)c2ccccc2)CC1`, the viability in experiment [1] was 79.5%; in experiment [3], 79.5% (inactive); in experiment [4], 82.9% (inactive); in experiment [5] it was 97.2% (inactive); in experiment [6] (setting [9]), 82.1%; in experiment [6] (setting [10]) it was 97.2%. Further, the Her2 level in experiment [2] was 82.5% (inactive). In experiment [6] (H69AR cells + 2 uM doxorubicin), the differential viability (reversal) is 15.2% (inactive). The inhibition was -3.42% (inactive) in experiment [7] and -2% (inactive) in experiment [8].

For `COC(=O)c1cc(=O)nc2sc(-c3cccs3)nn12`, the viability is 115% in experiment [1]; 115% (inactive) in experiment [3]; 84% (inactive) in experiment [4]; 93.4% (inactive) in experiment [5]; 85.2% in experiment [6] (setting [9]); 93.4% in experiment [6] (setting [10]). Also, the Her2 level in experiment [2] is 85% (inactive). In addition, the differential viability (reversal) in experiment [6] (H69AR cells + 2 uM doxorubicin) is 8.2% (inactive). For the same compound, the inhibition was -4.86% (inactive) in experiment [7] and 5.24% (inactive) in experiment [8].

For `COc1ccccc1-c1nc2n(n1)C(c1cccs1)C(C(=O)Nc1cccnc1)=C(C)N2` (stereo not given), the viability in experiment [1] is 83.5%; in experiment [3] it was 83.5% (inactive); in experiment [4], 97.9% (inactive); in experiment [5], 87.1% (inactive); in experiment [6] (setting [9]) it was 87%; in experiment [6] (setting [10]), 87.1%. In experiment [2], the Her2 level is 95.5% (inactive). In addition, the differential viability (reversal) in experiment [6] (H69AR cells + 2 uM doxorubicin) was 0.115% (inactive). Further, the inhibition in experiment [7] was -2.43% (inactive); in experiment [8] it was -4.92% (inactive).

In the case of `Cc1cccc(OCC(=O)N2CCC(N3CCCCCC3)CC2)c1`, the viability in experiment [1] is 95.5%; in experiment [3], 95.5% (inactive); in experiment [4], 97.1% (inactive); in experiment [5], 106% (inactive); in experiment [6] (setting [9]), 98.8%; in experiment [6] (setting [10]), 106%. Further, the Her2 level in experiment [2] was 126% (inactive). Also, in experiment [6] (H69AR cells + 2 uM doxorubicin), the differential viability (reversal) is 7.21% (inactive). Also, the inhibition in experiment [7] was -1.45% (inactive); in experiment [8], -6.07% (inactive).

`COc1ccc(Br)cc1C(=O)Nc1nnn(C)n1`: the viability in experiment [1] was 81.5%; in experiment [3], 81.5% (inactive); in experiment [4], 106% (inactive); in experiment [5], 104% (inactive); in experiment [6] (setting [9]) it was 93.2%; in experiment [6] (setting [10]), 104%. The Her2 level in experiment [2] is 106% (inactive). In experiment [6] (H69AR cells + 2 uM doxorubicin), the differential viability (reversal) is 10.9% (inactive). Also, the inhibition in experiment [7] is 3.95% (inactive); in experiment [8], 30.5% (active).

With `CSCCC(NC(=O)c1ccco1)C(=O)O` (stereo not given), the viability in experiment [1] was 97.5%; in experiment [3], 97.5% (inactive); in experiment [4], 112% (inactive); in experiment [5] it was 91.8% (inactive); in experiment [6] (setting [9]) it was 91%; in experiment [6] (setting [10]), 91.8%. Further, the Her2 level in experiment [2] is 110% (inactive). Further, the differential viability (reversal) in experiment [6] (H69AR cells + 2 uM doxorubicin) was 0.86% (inactive). Also, the inhibition was -0.93% (inactive) in experiment [7] and 15% (inactive) in experiment [8].

In the case of `CCOC(=O)N1CCC(N2C(=O)c3ccc(C(=O)NCc4ccco4)cc3C2=O)CC1`, the viability was 95.5% in experiment [1]; 95.5% (inactive) in experiment [3]; 79.6% (inactive) in experiment [4]; 85.9% (inactive) in experiment [5]; 81% in experiment [6] (setting [9]); 85.9% in experiment [6] (setting [10]). Moreover, the Her2 level in experiment [2] is 94% (inactive). For the same compound, in experiment [6] (H69AR cells + 2 uM doxorubicin), the differential viability (reversal) is 4.97% (inactive). The values for the inhibition in experiment [7] and in experiment [8] were 0% (inactive) and -0.17% (inactive), respectively.

As to `O=C(c1cccc2ccccc12)N1CCC(N2CCN(c3ccccc3)CC2)CC1`, the viability in experiment [1] is 84%; in experiment [3], 84% (inactive); in experiment [4] it was 81.7% (inactive); in experiment [5], 88% (inactive); in experiment [6] (setting [9]), 92%; in experiment [6] (setting [10]), 88%. The Her2 level in experiment [2] is 90.5% (inactive). Also, the differential viability (reversal) in experiment [6] (H69AR cells + 2 uM doxorubicin) is -4% (inactive). Besides, the figures for the inhibition in experiment [7] and in experiment [8] were -1.97% (inactive) and -4.43% (inactive), respectively.

On to `CCOC(=O)c1ccc(NC(=O)CSCc2ccco2)cc1`, for which the viability in experiment [1] was 108%; in experiment [3] it was 108% (inactive); in experiment [4], 81.9% (inactive); in experiment [5] it was 87.7% (inactive); in experiment [6] (setting [9]) it was 79.4%; in experiment [6] (setting [10]), 87.7%. For the same compound, in experiment [2], the Her2 level is 100% (inactive). The differential viability (reversal) in experiment [6] (H69AR cells + 2 uM doxorubicin) is 8.33% (inactive). For the same compound, the inhibition is -5.45% (inactive) in experiment [7] and -2.62% (inactive) in experiment [8].

As to `O=C(CCN1C(=O)COc2ccccc21)NCCCN1CCN(c2ccccc2F)CC1`, the viability was 105% in experiment [1]; 105% (inactive) in experiment [3]; 90.6% (inactive) in experiment [4]; 84.6% (inactive) in experiment [5]; 79% in experiment [6] (setting [9]); 84.6% in experiment [6] (setting [10]). In addition, the Her2 level in experiment [2] is 118% (inactive). Also, the differential viability (reversal) in experiment [6] (H69AR cells + 2 uM doxorubicin) was 5.56% (inactive). Moreover, the inhibition in experiment [7] was -3.64% (inactive); in experiment [8], -2.5% (inactive).
